Values after ≈ are worked out from the molar mass of the structure shown.
Key:
Acinetobacter baumannii [1] = assay: Antimicrobial activity against multidrug-resistant Acinetobacter baumannii assessed as resistant isolates by disk diffusion method; format: functional
How it was run: (§1)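 Standard disk diffusion was done on Mueller-Hinton agar with ampicillin-sulbactam, ceftazidime, cefepime, meropenem, tobramycin, gentamicin, ciprofloxacin and tetracycline. Isolates were called susceptible or resistant using CLSI breakpoints.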

Acinetobacter baumannii [2] = assay: Antimicrobial activity against multidrug-resistant Acinetobacter baumannii expressing armA and bla oxa-23 gene assessed as resistant isolates by disk diffusion method; format: functional; how it was run: as §1
Acinetobacter baumannii [3] = assay: Antimicrobial activity against Acinetobacter baumannii AB017 transformant harboring bla-OXA-23 gene by Etest method; format: functional
Acinetobacter baumannii [4] = assay: Antimicrobial activity against Acinetobacter baumannii HE130 lacking bla-OXA-23 gene by Etest method
Acinetobacter baumannii [5] = assay: Antimicrobial activity against multidrug-resistant Acinetobacter baumannii assessed as resistant isolates by disk diffusion method in presence of beta-lactamase inhibitor Sulbactam; format: functional; how it was run: as §1
Acinetobacter baumannii [6] = assay: Antimicrobial activity against Acinetobacter baumannii AB026 transformant harboring bla-OXA-23 gene by Etest method; format: functional
Acinetobacter baumannii [7] = assay: Antimicrobial activity against multidrug-resistant Acinetobacter baumannii expressing armA gene by Etest method; format: functional
Acinetobacter baumannii [8] = assay: Antimicrobial activity against multidrug-resistant Acinetobacter baumannii by Etest method; format: functional
Acinetobacter baumannii [9] = assay: Antimicrobial activity against multidrug-resistant Acinetobacter baumannii expressing aac(6')-1b gene by Etest method; format: functional
Acinetobacter baumannii [10] = assay: Antimicrobial activity against multidrug-resistant Acinetobacter baumannii expressing aph(3')-Vla gene by Etest method; format: functional

O=C(O)c1cn(C2CC2)c2cc(N3CCNCC3)c(F)cc2c1=O [CIPROFLOXACIN]
Activity (Acinetobacter baumannii [1]): 95.9%

C[C@@H](O)[C@H]1C(=O)N2C(C(=O)O)=C(SCCNC=N)C[C@H]12 [IMIPENEM ANHYDROUS]
Activity (Acinetobacter baumannii [2]): 18.4% | MIC (Acinetobacter baumannii [3]): 4 µg/mL (≈ 13.4 µM) | MIC (Acinetobacter baumannii [4]): 0.5 µg/mL (≈ 1.67 µM)

CC1(C)S[C@@H]2[C@H](NC(=O)[C@H](N)c3ccccc3)C(=O)N2[C@H]1C(=O)O [AMPICILLIN]
Activity (Acinetobacter baumannii [5]): 40.8%

C[C@@H](O)[C@H]1C(=O)N2C(C(=O)O)=C(S[C@@H]3CN[C@H](C(=O)N(C)C)C3)[C@H](C)[C@H]12 [MEROPENEM]
Activity (Acinetobacter baumannii [1]): 22.4% | MIC (Acinetobacter baumannii [6]): 6 µg/mL (≈ 15.6 µM) | MIC (Acinetobacter baumannii [4]): 0.125 µg/mL (≈ 0.326 µM)

NCC[C@H](O)C(=O)N[C@@H]1C[C@H](N)[C@@H](O[C@H]2O[C@H](CN)[C@@H](O)[C@H](O)[C@H]2O)[C@H](O)[C@H]1O[C@H]1O[C@H](CO)[C@@H](O)[C@H](N)[C@H]1O [AMIKACIN]
Activity (Acinetobacter baumannii [1]): 36.7% | MIC (Acinetobacter baumannii [7]): > 256 µg/mL | MIC (Acinetobacter baumannii [8]): 128 µg/mL (≈ 219 µM) | MIC (Acinetobacter baumannii [9]): 2 µg/mL (≈ 3.42 µM) | MIC (Acinetobacter baumannii [10]): 12 µg/mL (≈ 20.5 µM)

GENTAMICIN
Percent resistant isolates (Acinetobacter baumannii [1]): 77.6%

CN(C)[C@@H]1C(O)=C(C(N)=O)C(=O)[C@@]2(O)C(O)=C3C(=O)c4c(O)cccc4[C@@](C)(O)[C@H]3C[C@@H]12 [TETRACYCLINE]
Activity (Acinetobacter baumannii [1]): 79.6%

NC[C@H]1O[C@H](O[C@H]2[C@H](O)[C@@H](O[C@H]3O[C@H](CO)[C@@H](O)[C@H](N)[C@H]3O)[C@H](N)C[C@@H]2N)[C@H](N)C[C@@H]1O [TOBRAMYCIN]
Activity (Acinetobacter baumannii [1]): 61.2%

CO/N=C(\C(=O)N[C@@H]1C(=O)N2C(C(=O)[O-])=C(C[N+]3(C)CCCC3)CS[C@H]12)c1csc(N)n1 [CEFEPIME]
Activity (Acinetobacter baumannii [1]): 79.6%

CC(C)(O/N=C(\C(=O)N[C@@H]1C(=O)N2C(C(=O)[O-])=C(C[n+]3ccccc3)CS[C@H]12)c1csc(N)n1)C(=O)O [CEFTAZIDIME]
Activity (Acinetobacter baumannii [1]): 87.8%

— ChEMBL document CHEMBL1671632, “Genetic basis of multidrug resistance in Acinetobacter baumannii clinical isolates at a tertiary medical center in Pennsylvania” (2008)
